We go through 20 compounds from ChEMBL document CHEMBL3804768, “Structure-Activity Relationship Studies of Mitogen Activated Protein Kinase Interacting Kinase (MNK) 1 and 2 and BCR-ABL1 Inhibitors Targeting Chronic Myeloid Leukemic Cells” (J Med Chem, 2016).

Data set [1] addresses Bcr/Abl fusion protein (Homo sapiens, UniProt P00519). Put plainly: Inhibition of BCR fused full length human recombinant N-terminal His-tagged ABL (2 to 1130 residues) expressed in baculovirus expression system using FL-peptide 2 substrate preincubated for 10 mins followed by substrate addition measured after 60 mins by mobility shift assay.
In data set [2] the target is MAP kinase-interacting serine/threonine-protein kinase 1 (Homo sapiens, UniProt Q9BUB5). Put plainly: Inhibition of N-terminal GST-tagged MNK1 kinase domain (37 to 341 residues) (unknown origin) expressed in Escherichia coli BL21(DE3) cells using JH3 peptide substrate preincubated for 10 mins followed by substrate addition measured after 60 mins by mobility shift assay.
Chain of MAP kinase-interacting serine/threonine-protein kinase 1 (Q9BUB5 whole entry, the tested form may be a part): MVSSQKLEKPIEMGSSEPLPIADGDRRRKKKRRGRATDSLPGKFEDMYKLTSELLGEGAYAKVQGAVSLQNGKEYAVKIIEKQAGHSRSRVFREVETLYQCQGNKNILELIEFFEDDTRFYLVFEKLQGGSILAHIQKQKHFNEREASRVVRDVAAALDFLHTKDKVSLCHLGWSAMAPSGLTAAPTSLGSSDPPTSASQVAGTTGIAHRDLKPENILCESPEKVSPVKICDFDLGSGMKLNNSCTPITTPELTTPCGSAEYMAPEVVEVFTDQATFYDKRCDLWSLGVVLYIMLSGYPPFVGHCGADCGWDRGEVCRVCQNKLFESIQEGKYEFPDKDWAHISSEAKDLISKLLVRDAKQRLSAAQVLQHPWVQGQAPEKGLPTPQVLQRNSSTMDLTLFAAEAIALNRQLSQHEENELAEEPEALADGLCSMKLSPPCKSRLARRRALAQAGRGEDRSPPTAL

For data set [3], the target named is MAP kinase-interacting serine/threonine-protein kinase 2 (Homo sapiens, UniProt Q9HBH9). Put plainly: Inhibition of N-terminal GST-tagged MNK2 kinase domain (72 to 385 residues) (unknown origin) expressed in Escherichia coli BL21(DE3) cells using JH3 peptide substrate preincubated for 10 mins followed by substrate addition measured after 60 mins by mobility shift assay.
Chain of MAP kinase-interacting serine/threonine-protein kinase 2 (Q9HBH9 whole entry, the tested form may be a part): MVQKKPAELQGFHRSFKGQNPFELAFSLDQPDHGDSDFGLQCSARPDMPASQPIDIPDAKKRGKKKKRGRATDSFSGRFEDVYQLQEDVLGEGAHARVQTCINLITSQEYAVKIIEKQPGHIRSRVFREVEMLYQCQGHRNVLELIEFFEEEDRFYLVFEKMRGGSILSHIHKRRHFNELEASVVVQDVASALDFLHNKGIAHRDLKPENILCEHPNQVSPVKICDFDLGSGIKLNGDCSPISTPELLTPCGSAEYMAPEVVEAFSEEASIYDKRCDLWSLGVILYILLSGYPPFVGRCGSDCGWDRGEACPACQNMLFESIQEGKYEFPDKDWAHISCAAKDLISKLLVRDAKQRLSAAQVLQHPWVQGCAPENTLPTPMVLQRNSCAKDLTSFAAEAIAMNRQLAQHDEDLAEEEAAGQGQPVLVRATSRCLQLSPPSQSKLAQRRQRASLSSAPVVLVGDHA

Data set [4] deals with Tyrosine-protein kinase ABL1 (Homo sapiens, UniProt P00519, T315I). The data set can be described thus: Inhibition of full length human recombinant N-terminal His-tagged ABL (2 to 1130 residues) T315I mutant expressed in baculovirus expression system using FL-peptide 2 substrate preincubated for 10 mins followed by substrate addition measured after 60 mins by mobility shift assay. The gist of the method:
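Buffer is 100 mM HEPES pH 7.5, 10 mM MgCl2, 0.004% Tween 20, 1 mM DTT, 0.003% Brij L23. Enzyme and compound sit 10 min before ATP/substrate is added. The reaction runs 60 min at room temperature, is stopped with 10 mM EDTA, and is read by mobility shift.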

In data set [5] the target is MAP kinase-interacting serine/threonine-protein kinase 1/2 (Homo sapiens, UniProt Q9HBH9+Q9BUB5). The data set can be described thus: Inhibition of MNK1/MNK2 in human HeLa cells assessed as reduction in phosphorylation of eIF4E at Ser209 after 2 hrs by AlphaScreen SureFire assay. Type of data set: cell-based. The essentials:
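HeLa cells were grown in DMEM with 10% FBS and penicillin/streptomycin, seeded at 30,000 per well and left 24 h. They were then exposed to serially diluted compound in serum-free DMEM for 2 h at 37 °C and lysed with shaking for 20 min. Phospho-eIF4E Ser209 was read by AlphaScreen SureFire with 2 h acceptor and 2 h donor steps at room temperature. Dose response was run in triplicate.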
A general note: Alpha assays give light when donor and acceptor beads are brought close together.

Data set [6] has as its system K562. Put plainly: Antiproliferative activity against human K562 cells over expressing eIF4E after 48 hrs by Cell-Titer-Glo luminescent cell viability assay. Type of data set: functional. The note with it: K562, 48 h. The essentials:
(§1)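 Cells seeded at 5000 per well in growth medium, exposed to serial doses from 0.003 μM to 50 μM for 48 h at 37 °C, 5% CO2. Viability was read by CellTiter-Glo luminescence and GI50 taken from the dose-response curve. Dose response was run in triplicate and the curve repeated twice. K562 eIF4E-overexpressing cells were cultured in RPMI with 10% FBS.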

Data set [7] concerns K562. The data set can be described thus: Antiproliferative activity against human K562 cells after 48 hrs by Cell-Titer-Glo luminescent cell viability assay. In kind it is functional. Particulars: K562, 48 h. The gist of the method: as §1
Data set [8] is described as follows: Antiproliferative activity against human BV173 cells after 48 hrs by Cell-Titer-Glo luminescent cell viability assay. Type of data set: functional. Particulars: BV-173, 48 h. The essentials:
as §1

Data set [9] is described as follows: Antiproliferative activity against human EM2 cells after 48 hrs by Cell-Titer-Glo luminescent cell viability assay. Type of data set: functional. The note with it: EM-2, 48 h. The gist of the method: as §1
Data set [10] in a line: Antiproliferative activity against human KCL22 cells after 48 hrs by Cell-Titer-Glo luminescent cell viability assay. Type of data set: functional. Particulars: KCL-22, 48 h.
The nature of data set [11]: Antiproliferative activity against human JURL-MK1 cells after 48 hrs by Cell-Titer-Glo luminescent cell viability assay. In kind it is functional. The note with it: JURL-MK1, 48 h.
For data set [12], the system named is K562. The data set can be described thus: Antitumor activity against human K562 cells over expressing eIF4E xenografted in NOD-SCID mouse assessed as tumor growth inhibition at 200 mg/kg, po qd administered through oral gavage for 14 days relative to control. The note with it: 336 h, read-out: TGI. In kind it is functional. The gist of the method:
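Female SCID mice, 7-10 weeks old, received 1 x 10^7 K562 eIF4E-overexpressing cells subcutaneously. At tumor volumes of 75-245 mm³ (w²×l/2) mice were randomized and gavaged once daily for 14 days at 10 mL/kg.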
In general terms: Xenograft models place foreign cells or tissue in a host animal.

The nature of data set [13]: Thermodynamic solubility in pH 4 pION buffer at 500 uM incubated for 18 hrs by UV-spectrophotometry. In kind it is physicochemical. The note with it: read-out: Therm_solubility.
In data set [14] the target is Cytochrome P450 3A4 (Homo sapiens, UniProt P08684). The data set can be described thus: Inhibition of CYP3A4 (unknown origin). Type of data set: ADME.
Chain of Cytochrome P450 3A4 (P08684 whole entry): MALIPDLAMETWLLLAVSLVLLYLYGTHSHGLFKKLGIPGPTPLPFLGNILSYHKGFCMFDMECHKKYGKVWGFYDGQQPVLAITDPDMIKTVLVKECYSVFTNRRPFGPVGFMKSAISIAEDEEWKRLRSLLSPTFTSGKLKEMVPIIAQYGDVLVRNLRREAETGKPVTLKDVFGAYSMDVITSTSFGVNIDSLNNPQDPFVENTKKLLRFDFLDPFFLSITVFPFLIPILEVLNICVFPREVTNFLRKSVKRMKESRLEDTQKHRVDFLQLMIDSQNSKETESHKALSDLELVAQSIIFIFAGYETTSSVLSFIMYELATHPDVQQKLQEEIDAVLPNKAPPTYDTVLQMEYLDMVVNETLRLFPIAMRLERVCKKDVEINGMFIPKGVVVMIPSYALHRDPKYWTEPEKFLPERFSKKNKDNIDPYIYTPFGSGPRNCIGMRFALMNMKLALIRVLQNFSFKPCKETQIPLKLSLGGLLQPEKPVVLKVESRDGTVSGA
In data set [15] the target is Cytochrome P450 2D6 (Homo sapiens, UniProt P10635). Put plainly: Inhibition of CYP2D6 (unknown origin). In kind it is ADME.
Chain of Cytochrome P450 2D6 (P10635 whole entry, the tested form may be a part): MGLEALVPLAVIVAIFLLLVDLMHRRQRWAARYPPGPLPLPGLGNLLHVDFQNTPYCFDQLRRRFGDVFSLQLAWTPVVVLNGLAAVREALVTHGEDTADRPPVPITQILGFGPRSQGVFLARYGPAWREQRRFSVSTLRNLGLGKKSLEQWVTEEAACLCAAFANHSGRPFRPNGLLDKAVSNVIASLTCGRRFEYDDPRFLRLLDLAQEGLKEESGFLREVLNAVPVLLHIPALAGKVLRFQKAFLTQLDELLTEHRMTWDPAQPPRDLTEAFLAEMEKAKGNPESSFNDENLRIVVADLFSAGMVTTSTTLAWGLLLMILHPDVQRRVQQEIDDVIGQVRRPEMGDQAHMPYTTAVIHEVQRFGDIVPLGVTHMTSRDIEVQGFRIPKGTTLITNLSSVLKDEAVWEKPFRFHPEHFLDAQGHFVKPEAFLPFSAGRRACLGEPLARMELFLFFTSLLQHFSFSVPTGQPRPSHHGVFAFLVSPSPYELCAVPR
Data set [16] in a line: Permeability of compound by PAMPA. Particulars: read-out: permeability. Type of data set: ADME. Background: The PAMPA barrier holds no transporters, so it reflects passive diffusion.
The nature of data set [17]: Thermodynamic solubility in pH 7 pION buffer at 500 uM incubated for 18 hrs by UV-spectrophotometry. The note with it: read-out: Therm_solubility. Type of data set: physicochemical.

The structures appear in SMILES notation. Converted amounts (≈) assume the structure as drawn. Where only a bound is given, the exact number is not on record here.

For `CCN1CCN(Cc2ccc(NC(=O)COc3ccc(-c4ccc(NC(C)=O)nc4)cc3)cc2C(F)(F)F)CC1`, the IC50 (commonly the point on the concentration scale where inhibition reaches its midpoint) in data set [1] worked out at 390 nM; in [2] it was 5680 nM; in data set [3], 33 nM; in [4], 170 nM; in data set [5], 680 nM. In addition, growth in [6] was halved (GI50) at 100 nM.

For the compound `CCN1CCC(Cc2ccc(NC(=O)COc3ccc(-c4cccnc4)cc3)cc2C(F)(F)F)CC1`, the half-maximal inhibitory concentration (IC50) in data set [1], in data set [2] and in [3] was above 10000 nM each time.

In the case of `CCN1CCN(Cc2ccc(CC(=O)Nc3ccc(Oc4cc(NC)ncn4)cc3)cc2C(F)(F)F)CC1`, the IC50 was above 10000 nM in [1], above 10000 nM in data set [2] and 760 nM in data set [3].

As for `O=C(COc1ccc(-c2cccnc2)cc1)Nc1ccc(CN2CCNCC2)c(C(F)(F)F)c1`, the IC50 in data set [1] was above 10000 nM; in data set [2] it was 350 nM; in data set [3], 12 nM.

Turning to `CCN1CCN(Cc2ccc(NC(=O)COc3ccc(-c4ccc(C(=O)NC)nc4)cc3)cc2C(F)(F)F)CC1`, the IC50 is above 10000 nM in [1], above 10000 nM in data set [2] and 6860 nM in [3].

As for `Cc1ccc(NC(=O)c2ccc(CN3CCN(C)CC3)cc2)cc1Nc1nccc(-c2cccnc2)n1` [IMATINIB], the GI50 (usually the concentration that inhibits growth by half) in data set [7] stood at 200 nM; in data set [8], 100 nM; in data set [9] it was 260 nM; in data set [10], 430 nM; in [11], 60 nM. Also, the inhibition in vivo at 200 mg/kg in [12] amounted to 57%.

As for `CCN1CCN(Cc2ccc(NC(=O)CNc3ccc(-c4cccnc4)cc3)cc2C(F)(F)F)CC1`, the half-inhibitory concentration (IC50) is above 10000 nM in data set [1], 350 nM in [2] and 11 nM in data set [3].

For `CC(C)C(=O)Nc1ccc(-c2ccc(NCC(=O)Nc3ccc(CN4CCNCC4)c(C(F)(F)F)c3)cc2)cn1`, the IC50 in [1] was above 10000 nM; in data set [2] it was 7700 nM; in data set [3], 130 nM; in [4] it was above 10000 nM; in data set [5], 860 nM. Further, the GI50 in data set [6] was found to be 3300 nM.

On to `CCN1CCN(Cc2ccc(NC(=O)COc3ccc(-c4cccnc4)cc3)cc2C2CC2)CC1`, for which the concentration for half-maximal inhibition (IC50) was above 10000 nM in data set [1], above 10000 nM in [2] and 130 nM in data set [3].

As to `CCN1CCN(Cc2ccc(NC(=O)COc3ccc(-c4ccncc4)cc3)cc2C(F)(F)F)CC1`, the IC50 was above 10000 nM in data set [1], above 10000 nM in data set [2] and 1910 nM in [3].

Take `O=C(CNc1ccc(-c2ccc(NC(=O)C3CC3)nc2)cc1)Nc1ccc(CN2CCNCC2)c(C(F)(F)F)c1`: the concentration for half-maximal inhibition (IC50) in [1] was 210 nM; in data set [2], 510 nM; in [3] it was 8 nM; in data set [4], 100 nM; in data set [5], 320 nM; in data set [14], 1100 nM. This compound displayed an IC50 in [15] above 20000 nM. Also, in data set [6], the GI50 is 80 nM. Further, the solubility thermodynamic at 18 h, 500 µM in [13] came out at 109 µg/mL (≈ 197 µM). Also, the Papp in data set [16] stood at 5.53 ×10⁻⁶ cm/s.

For `CCC1CCN(Cc2ccc(NC(=O)COc3ccc(-c4cccnc4)cc3)cc2C(F)(F)F)CC1`, the IC50 in data set [1] was above 10000 nM; in data set [2], 4510 nM; in [3], 82 nM.

Regarding `CCN1CCN(Cc2ccc(NC(=O)COc3ccc(-c4cccnc4)cc3)cc2C(F)(F)F)CC1`, the concentration for half-maximal inhibition (IC50) in [1] is above 10000 nM; in [2] it was 570 nM; in data set [3], 14 nM; in data set [5] it was 98 nM. Also, the 50% growth inhibitory concentration (GI50) in data set [6] was above 10000 nM.

Consider `CCN1CCN(Cc2ccc(NC(=O)CNc3ccc(-c4ccc(NC(C)=O)nc4)cc3)cc2C(F)(F)F)CC1`, for which the half-maximal inhibitory concentration (IC50) in data set [1] stood at 380 nM; in data set [2], 5980 nM; in data set [3], 44 nM; in data set [4], 90 nM; in [5], 320 nM; in data set [14], 3200 nM. This compound came in with a half-maximal inhibitory concentration (IC50) in data set [15] above 20000 nM. The compound further had a concentration for 50% growth inhibition (GI50) in data set [6] of 340 nM. For the same compound, in data set [17], the solubility thermodynamic at 18 h, 500 µM worked out at 0.6 µg/mL (≈ 1.08 µM). The Papp in data set [16] is 26.2 ×10⁻⁶ cm/s.

As for `CCN1CCN(Cc2ccc(NC(=O)COc3ccc(-c4ccccn4)cc3)cc2C(F)(F)F)CC1`, the IC50 in [1], in data set [2] and in data set [3] was above 10000 nM in each case.

For `CCN1CCN(Cc2ccc(NC(=O)C(C)Oc3ccc(-c4cccnc4)cc3)cc2C(F)(F)F)CC1` (configuration not stated), the concentration for half-maximal inhibition (IC50) in [1], in data set [2] and in [3] was above 10000 nM each time.

Consider `CCN1CCN(Cc2ccc(NC(=O)Cc3ccc(Oc4ccncc4)cc3)cc2C(F)(F)F)CC1`, for which the IC50 in [1] was 3880 nM; in [2] it was 540 nM; in data set [3], 10 nM.

For the compound `CCN1CCN(Cc2ccc(NC(=O)Cc3ccc(Oc4cc(NC)ncn4)cc3)cc2C(F)(F)F)CC1`, the IC50 in [1] is above 10000 nM; in [2], 3690 nM; in data set [3], 22 nM.

For the compound `CCN1CCN(Cc2ccc(NC(=O)Cc3ccc(Oc4ccnc(NC)c4)cc3)cc2C(F)(F)F)CC1`, the half-inhibitory concentration (IC50) in data set [1] was 580 nM; in [2], 370 nM; in [3] it was 8 nM.

`CC(=O)Nc1ccc(-c2ccc(NCC(=O)Nc3ccc(CN4CCNCC4)c(C(F)(F)F)c3)cc2)cn1`: the IC50 in data set [1] worked out at 880 nM; in [2], 3920 nM; in data set [3], 32 nM; in data set [4] it was 240 nM; in data set [5] it was 200 nM; in data set [14], 2400 nM. The half-inhibitory concentration (IC50) in [15] is above 20000 nM. Also, halving of growth in [6] (GI50) required 400 nM. In addition, in data set [13], the solubility thermodynamic at 18 h, 500 µM is 132 µg/mL (≈ 250 µM). Also, in data set [16], the Papp amounted to 1.13 ×10⁻⁶ cm/s.
